Results of several laboratories.
Protocols differ between the studies behind these lines.
Read-out: microbial growth

O=C(Cc1cc(O)c(O)c(O)c1)NCCCCCCCC[P+](c1ccccc1)(c1ccccc1)c1ccccc1.[Br-] — MIC (Cryptococcus neoformans; broth dilution; ATCC208821; 24 h): > 32 µg/mL
NC[C@H]1O[C@H](O[C@H]2[C@H](O)[C@@H](O[C@H]3O[C@H](CO)[C@@H](O)[C@H](N)[C@H]3O)[C@H](N)C[C@@H]2N)[C@H](O)[C@@H](O)[C@@H]1O — MIC (Listeria monocytogenes; ATCC19115): > 128 µg/mL
CCCCCCC/C=C/C(=O)N1C(=O)/C(=C(\O)CCCC)C(=O)C1CC(C)C (stereo not drawn) — MIC (Proteus vulgaris; ATCC33420): > 200 µg/mL
CCCCCCCCCCCCS(=O)(=O)C[C@@H]1O[C@@H](O[C@@H]2[C@@H](O)[C@H](O[C@@H]3O[C@@H](CN)[C@H](O)[C@@H](O)[C@@H]3N)[C@@H](N)C[C@H]2N)[C@@H](O)[C@H](N)[C@H]1O — MIC (Listeria monocytogenes; ATCC19115): 4 to 8 µg/mL
CC(C)Oc1c(NC(=O)c2ccc(NC(=O)c3ccc(NC(=O)[C@H](CC(N)=O)NC(=O)c4ccc(NC(=O)c5ccc(C#N)s5)cc4)cc3)c(OC(C)C)c2O)ccc(C(=O)O)c1O — MIC (Proteus vulgaris; DSM2140): 1 µg/mL
CCCCCCC/C=C/C(=O)N1C(=O)/C(=C(/C)O)C(=O)C1CCCCN (stereo not drawn) — MIC (Proteus vulgaris; ATCC33420): > 200 µg/mL
O=C(Cc1ccc(O)c(O)c1)NCCCCCCCC[P+](c1ccccc1)(c1ccccc1)c1ccccc1.[Br-] — MIC (Cryptococcus neoformans; broth dilution; ATCC208821; 24 h): > 32 µg/mL
CC(C)Oc1c(-n2cc(-c3ccc(NC(=O)C(CC(N)=O)NC(=O)c4ccc(NC(=O)c5ccc(C#N)cc5)cc4)cc3)nn2)ccc(C(=O)Nc2ccc(C(=O)O)cc2)c1O (stereo not drawn) — MIC (Proteus vulgaris; DSM2140): 2 µg/mL
O=C(Nc1ccc2c(c1)OC(F)(F)O2)Nc1ccc(Cl)c(C(F)(F)F)c1 — MIC (Listeria monocytogenes): 0.3 µM
CCCCC(=O)N1C(=O)/C(=C(/C)O)C(=O)C1CC(C)C (stereo not drawn) — MIC (Proteus vulgaris; ATCC33420): > 200 µg/mL
C/C(=C\c1ccc(C#N)cc1)C(=O)Nc1ccc(C(=O)N[C@@H](CC(N)=O)C(=O)Nc2ccc(C(=O)Nc3ccc(C(=O)Nc4ccc(C(=O)O)cc4)c(O)c3OC(C)C)cc2)cc1 — MIC (Proteus vulgaris; DSM2140): ≤ 0.03 µg/mL
CCCCCCC/C=C/C(=O)N1C(=O)/C(=C(/C)O)C(=O)C1Cc1ccc(OC(C)(C)C)cc1 (stereo not drawn) — MIC (Proteus vulgaris; ATCC33420): > 200 µg/mL
C/C(=C\c1ccc(O)cc1)C(=O)Nc1ccc(C(=O)N[C@@H](CC(N)=O)C(=O)Nc2ccc(C(=O)Nc3ccc(C(=O)Nc4ccc(C(=O)O)cc4)c(O)c3OC(C)C)cc2)cc1 — MIC (Proteus vulgaris; DSM2140): 0.125 µg/mL
CCCCCCC/C=C/C(=O)N1C(=O)/C(=C(/C)O)C(=O)C1CCC(=O)O (stereo not drawn) — MIC (Proteus vulgaris; ATCC33420): > 200 µg/mL
C[C@@H]1[C@H](O)[C@@H](C)/C=C/C=C/C=C/C=C/C=C/C=C/C=C/[C@H](O[C@@H]2O[C@H](C)[C@@H](O)[C@H](N)[C@@H]2O)C[C@@H]2O[C@](O)(C[C@@H](O)C[C@@H](O)[C@H](O)CC[C@@H](O)C[C@@H](O)CC(=O)O[C@H]1C)C[C@H](O)[C@H]2C(=O)O — MIC (Cryptococcus neoformans; ATCC90113): 1.25 µg/mL
